Published values gathered from unrelated publications.
Each line is one published result; the experiments were not run side by side. ≈ marks a conversion by molar mass, not a printed value.

Structure (SMILES)	target or system	assay	test system	conditions	endpoint	value
CCOC(=O)c1c([C@@H]2C[C@H]2c2ccccc2)n(C)c2ccc(O)cc12 (relative stereo)	Punta Toro virus	cytopathic effect	–	–	MIC50	> 100 µg/mL
COc1ccc(C(=O)c2c[nH]c3ncc(-c4ccc(N5CCNCC5)nc4)cc23)cc1	A549	cell growth or viability, MTT	–	10 µM, 48 h	viability	110%
COC(=O)C(Cc1ccccc1)n1c(C)nc2c(N)nc(=O)[nH]c21 (centres unmarked)	unidentified influenza virus	viral replication	A549, H1N1 PR8	24 h	IC50	340 nM
N=C(N)c1ccc(OCCCCCOc2ccc(C(=N)N)cc2)cc1	Leishmania donovani	parasite growth	–	amastigote	IC90	9 µg/mL (≈ 26.4 µM)
O=C(N/N=C1\C(=O)N(Cc2ccccc2)c2ccc(Cl)cc21)c1cc2ccccc2[nH]1	A549	cell growth or viability, imaging	–	24 h	IC50	1770 nM
Cc1nc2c(N)nc(N)nc2n1C(Cc1ccc(O)cc1)C(=O)O (centres unmarked)	unidentified influenza virus	viral replication	A549, H1N1 PR8	24 h	IC50	24 nM
Cc1c(C)c2c(c(C)c1O)CCC(C)(C(=O)O)O2 (centres unmarked)	–	ABTS scavenging	–	–	IC50	6.16 µg/mL
COc1cc(Nc2nc(C#N)cc3c(-c4ccccc4)n[nH]c23)cc(OC)c1OC	PC-3	cell growth or viability, MTS	–	48 h	IC50	4300 nM
Nc1ncnc2c([C@@H]3N[C@H](CO)[C@@H](O)[C@H]3O)c[nH]c12	Western equine encephalitis virus	viral replication, inhibitor	Vero 76	3 µM	inhibition	0.5%
Cc1c(C)c2c(c(C)c1O)CCC(C)(C(=O)O)O2 (centres unmarked)	–	ABTS scavenging	–	1 h	IC50	20100 nM
O=c1c(O[C@@H]2O[C@H](CO)[C@H](O)[C@H](O)[C@H]2O)c(-c2ccc(O)c(O)c2)oc2cc(O)cc(O)c12	–	ABTS scavenging, absorbance	–	5 min	IC50	6610 nM
Cc1nc2c(N)nc(=O)[nH]c2n1C(Cc1c[nH]c2ccccc12)C(=O)O (centres unmarked)	unidentified influenza virus	viral replication	A549, H1N1 PR8	24 h	IC50	510 nM
COc1ccc2c(c1)/C(=N/NC(=O)c1cc3ccccc3[nH]1)C(=O)N2Cc1ccccc1	A549	cell growth or viability	–	30 µM	inhibition	97.4%
CC(C)(C)OC(=O)N1CCN(c2ccc(-c3cnc4c(c3)c(C(=O)c3ccc(F)cc3)cn4CC3CC3)cn2)CC1	A549	cell growth or viability, MTT	–	10 µM, 48 h	viability	79.8%
O=C(NCCCCCCNc1c2c(nc3ccccc13)CCCC2)c1ccccc1O	–	ABTS scavenging	–	1 h	IC50	21300 nM
C[C@@H]1[C@H](O)[C@@H](C)/C=C/C=C/C=C/C=C/C=C/C=C/C=C/[C@H](O[C@@H]2O[C@H](C)[C@@H](O)[C@H](N)[C@@H]2O)C[C@@H]2O[C@](O)(C[C@@H](O)C[C@@H](O)[C@H](O)CC[C@@H](O)C[C@@H](O)CC(=O)O[C@H]1C)C[C@H](O)[C@H]2C(=O)O	Leishmania donovani	parasite growth	THP-1	intracellular, amastigote	IC50	0.1 µg/mL
C[C@]1(COc2ccc(N3CCC(Oc4ccc(OC(F)(F)F)cc4)CC3)cc2)Cn2cc([N+](=O)[O-])nc2O1	Leishmania donovani	parasite growth	–	promastigote	IC50	249 nM
